Measurements published in ChEMBL document CHEMBL4028890, “A Positive Allosteric Modulator of the Serotonin 5-HT2C Receptor for Obesity” (J Med Chem, 2017).
Values belong to the compound of their own block, whether it stands above or below them. Active and inactive are the calls of the source. No cut-off for these calls is given here.

Experiments:
Rattus norvegicus [1] = experiment: Toxicity in Wistar rat assessed as induction of malaise at 2 mg/kg, ip measured 30 mins for 2 days by conditioned taste aversion test; format: organism-based; conditions: in vivo
Procedure, shortened: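 Rats water-deprived 24 h, then trained to drink from a graded bottle in 30 min sessions for 4 days. On day 5, 0.1% saccharin replaced water, and 30 min later rats got ip vehicle, compound (2 mg/kg) or LiCl (0.4 M, 7.5 mL/kg). Water intake was recorded over 30 min on the next 2 days, then a water or saccharin choice was measured.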

Rattus norvegicus [2] = experiment: Antiobesity activity in restricted food access Wistar rat model assessed as reduction in food intake at 2 mg/kg, ip administered 30 mins prior to food presentation measured after 4 hrs on every day for 7 days; format: functional, organism-based
Procedure, shortened: (§1)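 Rats had food for 4 h/day. Once the feeding baseline was stable, compound (2 mg/kg ip) or vehicle was given 30 min before food presentation. Food and water intake read at the end of the 4 h period. Repeated on 7 consecutive days, with total intake and body weight tracked. Mean ± SEM, n ≥ 8.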

Rattus norvegicus [3] = experiment: Antiobesity activity in Wistar rat assessed as reduction in food intake at 2 mg/kg, ip after 4 hrs in presence of 5-HT2A antagonist ketanserin; format: functional, organism-based
Procedure, shortened: (§2)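 Male Wistar rats, 200−250 g, 10−12 weeks, food-deprived 16 h before refeeding. Test compound given ip in sterile saline. Sertraline, ketanserin (2 mg/kg) or 5-HT2C antagonist (3 mg/kg) was given ip 30 min before the test compound. Food and water intake measured 30, 60, 120 and 240 min after food presentation. Mean ± SEM, at least 8 rats per group.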

Rattus norvegicus [4] = experiment: Antiobesity activity in Wistar rat assessed as reduction in food intake at 1 mg/kg, ip after 4 hrs in presence of 5-HT2C antagonist SB-242084; format: functional, organism-based; procedure, shortened: as §2
Rattus norvegicus [5] = experiment: Toxicity in Wistar rat assessed as induction of hypolocomotion at 2 mg/kg, ip after 30 mins by open field test; format: organism-based; conditions: in vivo, 0.5 h
Procedure, shortened: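 Rats handled for 7 days before testing. Tested 30 min after ip dosing (2 mg/kg), placed in the centre of the open field. Distance walked was recorded automatically over 10 min. No retesting.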

[6] = target: T1, 5-hydroxytryptamine receptor 2C (Homo sapiens) (UniProt P28335); experiment: Positive allosteric modulation of human 5-HT2C receptor expressed in human HeLa-K1 cells assessed as potentiation of 5-HT-induced inositol monophosphate release at 10 uM after 20 mins by HTRF assay relative to control; format: functional, cell-based
T1 sequence (whole entry): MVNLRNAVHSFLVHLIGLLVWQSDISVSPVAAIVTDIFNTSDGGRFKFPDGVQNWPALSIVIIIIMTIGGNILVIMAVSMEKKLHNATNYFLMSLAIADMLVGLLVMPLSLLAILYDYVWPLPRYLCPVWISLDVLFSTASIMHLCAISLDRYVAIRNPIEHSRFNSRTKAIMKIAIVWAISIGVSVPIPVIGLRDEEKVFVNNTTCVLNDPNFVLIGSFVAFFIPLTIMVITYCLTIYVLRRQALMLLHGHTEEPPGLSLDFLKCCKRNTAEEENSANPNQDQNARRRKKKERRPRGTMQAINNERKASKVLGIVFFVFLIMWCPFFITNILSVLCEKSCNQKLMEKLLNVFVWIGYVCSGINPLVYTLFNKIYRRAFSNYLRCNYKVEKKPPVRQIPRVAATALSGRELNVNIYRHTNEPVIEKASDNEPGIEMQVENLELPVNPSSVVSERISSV
Procedure, shortened: (§3)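 IP-One HTRF assay in CHO-K1 cells (human 5-HT2A, 5-HT2B) or HeLa-K1 cells (human 5-HT2C), seeded and grown 24 h at 37 °C. Test compound and/or 5-HT added in stimulation buffer, then 20 min at 37 °C before IP1 read-out. Data normalized to 5-HT maximal effect and fitted by nonlinear regression. Triplicates, mean ± SD.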

Rattus norvegicus [7] = experiment: Antiobesity activity in Wistar rat assessed as reduction in food intake at 2 mg/kg, ip after 4 hrs; format: functional, organism-based
Procedure, shortened: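 Male Wistar rats, 200−250 g, aged 10−12 weeks, food-deprived 16 h before refeeding. Compound given ip in sterile saline; food and water intake measured at 30, 60, 120 and 240 min after food presentation. Where used, antagonist (3 mg/kg, ip) or other pretreatments were injected 30 min before the compound. Mean ± SEM, at least eight rats per group.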

[8] = target: T1, 5-hydroxytryptamine receptor 2C (Homo sapiens); experiment: Intrinsic agonist activity at human 5-HT2C receptor expressed in human HeLa-K1 cells assessed as induction of inositol monophosphate release after 20 mins by HTRF assay; format: functional, cell-based; procedure, shortened: as §3
Rattus norvegicus [9] = experiment: Toxicity in Wistar rat assessed as induction of hypolocomotion at 0.5 to 2 mg/kg, ip after 30 mins by elevated plus maze test; format: organism-based; conditions: in vivo, 0.5 h
Procedure, shortened: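 Maze-naive rats handled for 7 days. Placed in the centre facing an open arm 30 min after ip dosing. Open-arm entries and % time in open arms scored over 5 min. No retesting.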

[10] = target: T2, 5-hydroxytryptamine receptor 2B (Homo sapiens, UniProt P41595); experiment: Intrinsic agonist activity at human 5-HT2B receptor expressed in CHO-K1 cells assessed as induction of inositol monophosphate release at 10 uM after 20 mins by HTRF assay; format: cell-based; procedure, shortened: as §3
T2 sequence (P41595 whole entry): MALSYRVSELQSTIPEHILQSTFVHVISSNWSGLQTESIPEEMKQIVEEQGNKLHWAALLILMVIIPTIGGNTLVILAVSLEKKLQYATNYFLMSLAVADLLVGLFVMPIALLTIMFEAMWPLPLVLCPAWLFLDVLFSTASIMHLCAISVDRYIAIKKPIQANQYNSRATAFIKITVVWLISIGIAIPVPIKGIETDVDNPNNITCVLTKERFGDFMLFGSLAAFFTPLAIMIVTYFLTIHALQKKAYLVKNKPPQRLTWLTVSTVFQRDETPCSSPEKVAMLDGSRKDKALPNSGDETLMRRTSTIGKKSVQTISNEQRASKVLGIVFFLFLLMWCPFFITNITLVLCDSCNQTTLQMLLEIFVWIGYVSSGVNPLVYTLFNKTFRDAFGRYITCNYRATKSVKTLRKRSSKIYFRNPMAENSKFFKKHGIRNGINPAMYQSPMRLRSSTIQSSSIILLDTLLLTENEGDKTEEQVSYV

[11] = target: T1, 5-hydroxytryptamine receptor 2C (Homo sapiens); experiment: Displacement of [3H]-clozapine from human 5-HT2C receptor expressed in human HeLa-K1 cell membranes at 10 uM after 60 mins relative to control
Procedure, shortened: (§4)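 Membranes from 5-HT2C-HeLa cells with test compound (10 μM) in 50 mM Tris-HCl pH 7.4. Radioligands: [3H]mesulergine 4 nM, [3H]LSD 2 nM (15 μg protein each), [3H]clozapine 15 nM (20 μg), 60 min at 27 °C. [3H]5-HT 2 nM (60 μg), 180 min at 4 °C. Nonspecific binding with 10 μM mianserin. Filtered and washed, then counted. Triplicates, mean ± SD.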

[12] = target: T1, 5-hydroxytryptamine receptor 2C (Homo sapiens); experiment: Displacement of [3H]-LSD from human 5-HT2C receptor expressed in human HeLa-K1 cell membranes at 1 uM after 60 mins relative to control
[13] = target: T1, 5-hydroxytryptamine receptor 2C (Homo sapiens); experiment: Displacement of [3H]-5-HT from human 5-HT2C receptor expressed in human HeLa-K1 cell membranes at 10 uM after 180 mins relative to control; procedure, shortened: as §4
[14] = target: T3, 5-hydroxytryptamine receptor 2A (Homo sapiens, UniProt P28223); experiment: Intrinsic agonist activity at human 5-HT2A receptor expressed in CHO-K1 cells assessed as induction of inositol monophosphate release at 10 uM after 20 mins by HTRF assay; format: cell-based; procedure, shortened: as §3
T3 sequence (P28223 whole entry): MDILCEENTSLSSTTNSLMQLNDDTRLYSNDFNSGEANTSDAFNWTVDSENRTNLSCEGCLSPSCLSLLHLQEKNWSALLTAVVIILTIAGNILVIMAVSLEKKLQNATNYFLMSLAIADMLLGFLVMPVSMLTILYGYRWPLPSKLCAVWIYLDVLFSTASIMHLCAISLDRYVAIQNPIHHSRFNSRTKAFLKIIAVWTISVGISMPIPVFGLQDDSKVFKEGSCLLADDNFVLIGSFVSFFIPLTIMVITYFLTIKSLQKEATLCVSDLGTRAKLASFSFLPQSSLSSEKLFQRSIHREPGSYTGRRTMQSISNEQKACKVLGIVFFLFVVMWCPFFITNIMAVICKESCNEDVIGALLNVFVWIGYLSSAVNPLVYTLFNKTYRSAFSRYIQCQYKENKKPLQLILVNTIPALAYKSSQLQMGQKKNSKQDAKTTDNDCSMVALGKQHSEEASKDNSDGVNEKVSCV

Rattus norvegicus [15] = experiment: Antiobesity activity in Wistar rat assessed as reduction in food intake at 10 mg/kg, ip after 4 hrs relative to control; format: functional; parameters: scale not given: the % may be the effect or the level left; procedure, shortened: as §2
Rattus norvegicus [16] = experiment: Antiobesity activity in restricted food access Wistar rat model assessed as reduction in body weight at 2 mg/kg, ip administered 30 mins prior to food presentation measured after 4 hrs on every day for 7 days; format: functional, organism-based; procedure, shortened: as §1
Rattus norvegicus [17] = experiment: In vivo positive allosteric modulation of serotonin-induced feeding suppression in Wistar rat at 0.5 mg/kg, ip after 4 hrs in presence of 2 mg/kg selective serotonin reuptake inhibitor sertraline; format: functional, organism-based; procedure, shortened: as §2
[18] = target: T1, 5-hydroxytryptamine receptor 2C (Homo sapiens); experiment: Displacement of [3H]-LSD from human 5-HT2C receptor expressed in human HeLa-K1 cell membranes at 10 uM after 60 mins relative to control; procedure, shortened: as §4
Rattus norvegicus [19] = experiment: Antiobesity activity in continuous food access Wistar rat model assessed as reduction in food intake at 2 mg/kg, ip administered daily for 7 days; format: functional, organism-based
Procedure, shortened: (§5)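 Wistar rats made obese on 60% fat diet (5.24 kcal/g) for 8 weeks. Free-feeding rats got a daily ip injection of compound (2 mg/kg) or vehicle for 7 days. Daily chow intake (kcal/kg body weight) and body weight gain (g) recorded. Mean ± SEM, n ≥ 8 per group.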

Rattus norvegicus [20] = experiment: In vivo positive allosteric modulation of serotonin-induced feeding suppression in Wistar rat at 2 mg/kg, ip after 4 hrs in presence of 5 mg/kg selective serotonin reuptake inhibitor sertraline; format: functional, organism-based; procedure, shortened: as §2
[21] = Ratio of drug level in brain to plasma in Wistar rat at 10 mg/kg, ip measured up to 6 hrs; format: ADME, organism-based; conditions: read-out: BPR
[22] = target: T2, 5-hydroxytryptamine receptor 2B; experiment: Positive allosteric modulation of human 5-HT2B receptor expressed in CHO-K1 cells assessed as potentiation of 5-HT-induced inositol monophosphate release at 10 uM after 20 mins by HTRF assay; format: cell-based; procedure, shortened: as §3
[23] = target: T1, 5-hydroxytryptamine receptor 2C (Homo sapiens); experiment: (§6) Positive allosteric modulation of human 5-HT2C receptor expressed in human HeLa-K1 cells assessed as potentiation of 5-HT-induced inositol monophosphate release after 20 mins by HTRF assay; format: functional, cell-based; procedure, shortened: as §3
[24] = target: T4, 5-hydroxytryptamine receptor 2C (Homo sapiens, UniProt P28335); experiment: as §6; format: functional, cell-based; procedure, shortened: as §3
T4 sequence (P28335 whole entry): T1 sequence (whole entry)

[25] = target: T1, 5-hydroxytryptamine receptor 2C (Homo sapiens); experiment: Positive allosteric modulation of human 5-HT2C receptor expressed in human HeLa-K1 cells assessed as potentiation of 5-HT-induced inositol monophosphate release at 1 uM after 20 mins by HTRF assay relative to control; format: functional, cell-based
Rattus norvegicus [26] = experiment: Antiobesity activity in continuous food access Wistar rat model assessed as reduction in body weight at 2 mg/kg, ip administered daily for 7 days; format: functional, organism-based; procedure, shortened: as §5
[27] = target: T1, 5-hydroxytryptamine receptor 2C (Homo sapiens); experiment: Displacement of [3H]-mesulergine from human 5-HT2C receptor expressed in human HeLa-K1 cell membranes at 10 uM after 60 mins relative to control; procedure, shortened: as §4
[28] = target: T3, 5-hydroxytryptamine receptor 2A; experiment: Positive allosteric modulation of human 5-HT2A receptor expressed in CHO-K1 cells assessed as potentiation of 5-HT-induced inositol monophosphate release at 10 uM after 20 mins by HTRF assay; format: cell-based; procedure, shortened: as §3

Structure (SMILES): FC(F)(F)c1ccc(Cn2cc(CNc3cccnc3)c3ccccc32)cc1
- Activity [6]: 8%

Structure (SMILES): N#Cc1cccc(Cn2cc(CNc3cccnc3)c3ccccc32)c1
- Activity [6]: 22%

Structure (SMILES): Brc1ccc(Cn2cc(CNc3cccnc3)c3ccccc32)cc1
- Activity [6]: 6%

Structure (SMILES): Fc1ccc(Cn2cc(CNc3cccnc3)c3ccccc32)cc1
- Activity [6]: 9%

Structure (SMILES): c1ccc(Cn2cc(CNc3cccnc3)c3ccccc32)nc1
- Activity [6]: 0%

Structure (SMILES): FC(F)(F)c1cccc(Cn2cc(CNc3cccnc3)c3ccccc32)c1
- Activity [6]: 0%

Structure (SMILES): N#Cc1ccc(Cn2cc(CNc3cccnc3)c3ccccc32)cc1
- Activity [6]: 7%

Structure (SMILES): N#Cc1ccccc1Cn1cc(CNc2cccnc2)c2ccccc21
- Activity [6]: 7%

Structure (SMILES): Fc1ccc(Cn2cc(CNc3cccnc3)c3ccccc32)c(F)c1
- Activity [6]: 9%

Structure (SMILES): Fc1cc(Cl)ccc1Cn1cc(CNc2cccnc2)c2ccccc21
- Activity [6]: 9%

Structure (SMILES): Cc1ccc(Cn2cc(CNc3cccnc3)c3ccccc32)cc1
- Activity [6]: 24%

Structure (SMILES): COc1cccc(Cn2cc(CNc3cccnc3)c3ccccc32)c1
- Activity [6]: 0%

Structure (SMILES): FC(F)(F)c1ccccc1Cn1cc(CNc2cccnc2)c2ccccc21
- Activity [6]: 9%

Second part, led by results:

- Activity [6]: 35%
- Activity [8]: inactive
- Activity [10]: Not Active
- inhibition [11]: 36%
- inhibition [12]: 21%
- inhibition [13]: 37%
- Activity [14]: Not Active
- inhibition [18]: 67%
- Kp at 6 h [21]: 3.8
- Activity [22]: Not Active
- Activity [23]: Dose-dependent effect
- EC50 [24]: 16 nM
- Activity [25]: 28%
- inhibition [27]: 26%
- Activity [28]: Not Active
Structure (SMILES): c1ccc(Cn2cc(CNc3cccnc3)c3ccccc32)cc1
- Activity (Rattus norvegicus [1]): Non-Toxic
- Activity (Rattus norvegicus [2]): Active
- Activity (Rattus norvegicus [3]): Active
- Activity (Rattus norvegicus [4]): Active
- Activity (Rattus norvegicus [5]): Toxic
- Activity (Rattus norvegicus [7]): Active
- Activity (Rattus norvegicus [9]): Toxic
- Activity (Rattus norvegicus [15]): 50%
- Activity (Rattus norvegicus [16]): Active
- Activity (Rattus norvegicus [17]): Active
- Activity (Rattus norvegicus [19]): Active
- Activity (Rattus norvegicus [20]): Active
- Activity (Rattus norvegicus [26]): Active

- Activity [6]: 9%
Structure (SMILES): c1cncc(NCc2cn(Cc3ccncc3)c3ccccc23)c1

- Activity [6]: 0%
Structure (SMILES): c1ccc(Cn2cc(CNc3ccnnc3)c3ccccc32)cc1

- Activity [6]: 21%
Structure (SMILES): Cc1ccncc1NCc1cn(Cc2ccccc2)c2ccccc12

- Activity [6]: 0%
Structure (SMILES): c1ccc(Cn2cc(CNc3cnccn3)c3ccccc32)cc1

- Activity [6]: 0%
Structure (SMILES): Brc1ccccc1Cn1cc(CNc2cccnc2)c2ccccc21

- Activity [6]: 25%
Structure (SMILES): c1cncc(Cn2cc(CNc3cccnc3)c3ccccc32)c1
